According to ChEMBL document CHEMBL2086321, “Modulation of thermo-transient receptor potential (thermo-TRP) channels by thymol-based compounds” (Bioorg Med Chem Lett, 2012):

Key:
Type in all cases: cell-based
[1] = molecular target: T1, Transient receptor potential cation channel subfamily A member 1 (Rattus norvegicus, UniProt Q6RI86); test: Activation of rat TRPA1 expressed in HEK293 cells assessed as stimulation of intracellular Ca2+ levels
Method in brief: (§1)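 HEK293 cells stably transfected with rat TRPA1, rat TRPM8 or rat TRPV3 cDNA. Compounds were applied and the rise in intracellular Ca2+ was recorded.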

HEK293 = test: Activation of rat TRPV3 expressed in HEK293 cells assessed as stimulation of intracellular Ca2+ levels relative to 4 uM ionomycin
Method in brief: (§2)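 Efficacy on HEK293 cells stably expressing rat TRPM8 or rat TRPV3 is the intracellular Ca2+ elevation expressed as percent of the ionomycin response.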

[2] = molecular target: T2, Transient receptor potential cation channel subfamily M member 8 (Rattus norvegicus, UniProt Q8R455); test: Inhibition of rat TRPM8 expressed in HEK293 cells assessed as reduction in […] icilin-stimulated increase in intracellular Ca2+ levels
[3] = molecular target: T2, Transient receptor potential cation channel subfamily M member 8; test: Inhibition of rat TRPM8 expressed in HEK293 cells assessed as reduction in 20 uM menthol-stimulated increase in intracellular Ca2+ levels
Method in brief: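 IC50 on rat TRPM8 stably expressed in HEK293 cells, measured as inhibition of the intracellular Ca2+ response to icilin or menthol. Means ± SEM, N = 3.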

[4] = molecular target: T1, Transient receptor potential cation channel subfamily A member 1; test: Inhibition of rat TRPA1 expressed in HEK293 cells assessed as reduction in 100 uM allyl isothiocyanate-stimulated increase in intracellular Ca2+ levels
Method in brief: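 Rat TRPA1-HEK293 stable cells were preincubated 5 min with compound, then incubation continued with allyl isothiocyanate.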

[5] = molecular target: Transient receptor potential cation channel subfamily M member 8 (Rattus norvegicus) (UniProt Q8R455); test: Activation of rat TRPM8 expressed in HEK293 cells assessed as stimulation of intracellular Ca2+ levels relative to 4 uM ionomycin; method in brief: as §2
[6] = Inhibition of rat TRPV3 expressed in HEK293 cells assessed as reduction in 100 uM thymol-stimulated increase in intracellular Ca2+ levels
[7] = Activation of rat TRPV3 expressed in HEK293 cells assessed as stimulation of intracellular Ca2+ levels; method in brief: as §1
[8] = molecular target: Transient receptor potential cation channel subfamily A member 1 (Rattus norvegicus) (UniProt Q6RI86); test: Activation of rat TRPA1 expressed in HEK293 cells assessed as stimulation of intracellular Ca2+ levels relative to 100 uM allyl isothiocyanate
Method in brief: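 Efficacy on stably transfected rat TRPA1-HEK293 cells is the intracellular Ca2+ rise expressed as percent of the allyl isothiocyanate response. Means ± SEM, N = 3.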

[9] = molecular target: T2, Transient receptor potential cation channel subfamily M member 8; test: Activation of rat TRPM8 expressed in HEK293 cells assessed as stimulation of intracellular Ca2+ levels; method in brief: as §1

T2 sequence (Q8R455 whole entry): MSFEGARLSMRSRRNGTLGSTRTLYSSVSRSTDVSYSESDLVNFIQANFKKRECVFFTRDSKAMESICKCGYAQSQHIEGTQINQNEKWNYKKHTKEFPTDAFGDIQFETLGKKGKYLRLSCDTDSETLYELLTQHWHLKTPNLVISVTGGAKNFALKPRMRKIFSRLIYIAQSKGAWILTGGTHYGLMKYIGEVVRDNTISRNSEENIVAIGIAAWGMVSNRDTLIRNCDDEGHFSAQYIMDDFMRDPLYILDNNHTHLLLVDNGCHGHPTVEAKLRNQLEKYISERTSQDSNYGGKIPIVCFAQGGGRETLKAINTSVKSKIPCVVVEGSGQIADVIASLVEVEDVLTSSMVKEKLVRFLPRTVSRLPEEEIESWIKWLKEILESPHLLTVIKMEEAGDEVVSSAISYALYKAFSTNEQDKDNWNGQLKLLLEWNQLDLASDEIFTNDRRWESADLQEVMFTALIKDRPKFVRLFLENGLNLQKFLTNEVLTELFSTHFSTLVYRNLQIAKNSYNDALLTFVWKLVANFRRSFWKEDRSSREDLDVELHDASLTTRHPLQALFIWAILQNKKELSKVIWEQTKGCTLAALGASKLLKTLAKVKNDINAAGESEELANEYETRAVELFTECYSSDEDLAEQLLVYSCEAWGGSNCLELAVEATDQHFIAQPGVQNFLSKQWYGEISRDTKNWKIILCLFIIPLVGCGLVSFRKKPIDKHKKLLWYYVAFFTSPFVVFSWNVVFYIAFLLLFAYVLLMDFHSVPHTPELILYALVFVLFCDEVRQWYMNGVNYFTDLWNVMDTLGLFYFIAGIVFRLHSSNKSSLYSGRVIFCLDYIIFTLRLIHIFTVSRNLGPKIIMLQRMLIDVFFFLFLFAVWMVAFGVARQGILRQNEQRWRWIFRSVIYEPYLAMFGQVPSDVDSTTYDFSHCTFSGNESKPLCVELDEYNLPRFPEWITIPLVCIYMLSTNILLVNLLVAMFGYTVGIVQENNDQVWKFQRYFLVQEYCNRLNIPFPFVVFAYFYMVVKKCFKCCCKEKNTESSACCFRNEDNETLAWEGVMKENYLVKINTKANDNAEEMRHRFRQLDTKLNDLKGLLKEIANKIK
Sequence of Transient receptor potential cation channel subfamily M member 8 (Rattus norvegicus) (Q8R455 whole entry, looked up): as the sequence (Q8R455 whole entry) above
T1 sequence (Q6RI86 whole entry): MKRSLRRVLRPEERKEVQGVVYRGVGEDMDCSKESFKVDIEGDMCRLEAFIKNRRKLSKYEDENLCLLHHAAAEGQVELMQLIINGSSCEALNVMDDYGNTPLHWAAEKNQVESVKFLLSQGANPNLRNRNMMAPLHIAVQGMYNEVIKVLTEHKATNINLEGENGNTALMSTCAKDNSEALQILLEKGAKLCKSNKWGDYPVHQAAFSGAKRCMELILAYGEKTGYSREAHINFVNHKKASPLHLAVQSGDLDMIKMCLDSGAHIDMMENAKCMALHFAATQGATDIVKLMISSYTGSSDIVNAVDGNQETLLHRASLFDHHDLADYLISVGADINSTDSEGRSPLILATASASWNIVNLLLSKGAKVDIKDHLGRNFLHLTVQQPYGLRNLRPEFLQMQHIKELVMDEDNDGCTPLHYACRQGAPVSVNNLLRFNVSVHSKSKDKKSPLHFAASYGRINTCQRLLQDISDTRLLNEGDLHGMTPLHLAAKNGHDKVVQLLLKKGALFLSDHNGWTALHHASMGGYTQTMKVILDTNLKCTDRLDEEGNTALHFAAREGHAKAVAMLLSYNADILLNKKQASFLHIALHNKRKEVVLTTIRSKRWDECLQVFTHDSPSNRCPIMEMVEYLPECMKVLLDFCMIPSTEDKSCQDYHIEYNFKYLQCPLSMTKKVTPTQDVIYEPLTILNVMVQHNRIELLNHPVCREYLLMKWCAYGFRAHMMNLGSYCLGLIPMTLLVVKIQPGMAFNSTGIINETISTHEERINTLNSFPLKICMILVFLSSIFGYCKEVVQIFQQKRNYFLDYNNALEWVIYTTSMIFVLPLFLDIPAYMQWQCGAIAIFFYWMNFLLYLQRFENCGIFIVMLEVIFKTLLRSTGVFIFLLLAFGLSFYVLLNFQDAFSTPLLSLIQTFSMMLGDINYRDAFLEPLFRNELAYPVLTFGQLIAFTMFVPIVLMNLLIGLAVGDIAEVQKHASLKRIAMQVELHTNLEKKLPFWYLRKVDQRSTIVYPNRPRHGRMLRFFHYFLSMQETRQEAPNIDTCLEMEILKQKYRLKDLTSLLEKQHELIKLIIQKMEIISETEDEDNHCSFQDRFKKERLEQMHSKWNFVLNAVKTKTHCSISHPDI
Sequence of Transient receptor potential cation channel subfamily A member 1 (Rattus norvegicus) (Q6RI86 whole entry): as above

Row | EC50 [1] | IC50 [2] | IC50 [3] | IC50 [4] | Efficacy [5] | IC50 [6] | EC50 [7] | Efficacy [8] | EC50 [9] | Structure (SMILES) | Efficacy (HEK293)
1 | 20.5 µM | 11.6 µM | 14.1 µM | 43.2 µM | < 10% | 20.4 µM | 15.9 µM | 154% |  | Cc1ccc(C(C)C)c(NC(=O)Cc2cccc(I)c2)c1 | 15%
2 | 14.1 µM | 38.5 µM | 77.5 µM | 34.4 µM | < 10% | 85.4 µM |  | 114% |  | COc1ccc(NC(=O)Nc2cc(C)ccc2C(C)C)cc1 | < 10%
3 |  | 0.6 µM | 0.32 µM | > 100 µM | 64.1% | 75.4 µM |  | < 10% | 0.27 µM | Cc1ccc(C(C)C)c(C(=O)NCCc2ccccc2)c1 | < 10%
4 |  | 4.8 µM | 5 µM | 26.1 µM | 43.2% | 4.9 µM | 11.8 µM | < 10% | 0.85 µM | Cc1ccc(C(C)C)c(C(=O)Nc2ccc(Cl)cc2)c1 | 43.4%
5 | 45.9 µM | 14.7 µM | 15.2 µM | > 100 µM | 58.1% | > 100 µM |  | 149% | 4.8 µM | COc1ccc(C(=O)Nc2cc(C)ccc2C(C)C)cc1 | < 10%
6 | 3.6 µM | > 100 µM | 77.4 µM | 3.6 µM | < 10% | 5 µM | 4 µM | 194% |  | COc1ccc(OC(=O)c2cc(C)ccc2C(C)C)cc1 | 27.1%
7 | 3.9 µM | 3.2 µM | 4.4 µM | 3.6 µM | 13.9% | 75.1 µM | 59.7 µM | 65.4% | 45.8 µM | Cc1ccc(C(C)C)c(C(=O)Nc2ccc(C(F)(F)F)cc2)c1 | 22.1%
8 | 287 µM | 315 µM | 169 µM | 125 µM | 31.1% |  | 84.1 µM | 119% | 52.2 µM | Cc1ccc(C(C)C)c(O)c1 [THYMOL] | 34.7%
9 | 64.2 µM | 238 µM | 113 µM | 212 µM | 33.8% | > 100 µM |  | 57.4% | 43.4 µM | Cc1ccc(C(C)C)c(N)c1 | < 10%
10 | 1 µM | 6.5 µM | 5 µM | 2.7 µM | < 10% | 9.7 µM | 4.9 µM | 149% |  | COc1ccc(C(=O)Oc2cc(C)ccc2C(C)C)cc1 | 23.1%

More lines, now with the values behind:

Row | Structure (SMILES) | EC50 [1] | IC50 [2] | IC50 [3] | IC50 [4] | Efficacy [5] | IC50 [6] | EC50 [7] | Efficacy [8] | EC50 [9] | Efficacy (HEK293)
11 | Cc1ccc(C(C)C)c(OC(=O)Cc2ccc(-c3ccccc3)cc2)c1 | 1.8 µM | > 100 µM | > 100 µM | 20.9 µM | < 10% | 1.5 µM | 3.8 µM | 226% |  | 52.7%
12 | Cc1ccc(C(C)C)c(C(=O)Nc2ccc(C(C)(C)C)cc2)c1 | 0.6 µM | 1.9 µM | 1.2 µM | 0.84 µM | 40% | 1.1 µM | 1.2 µM | 97.9% | 0.6 µM | 36.5%
13 | Cc1ccc(C(C)C)c(NC(=O)Nc2ccc(C(C)(C)C)cc2)c1 | 4.3 µM | > 100 µM | 26.7 µM | 25 µM | < 10% | 3.3 µM | 7.6 µM | 235% |  | 31.6%
14 | Cc1ccc(C(C)C)c(NC(=O)c2ccc(C(C)(C)C)cc2)c1 | 6.4 µM | 1 µM | 1 µM | 8.8 µM | 24.5% | 6.2 µM | 10.6 µM | 204% | 0.44 µM | 34.8%
15 | Cc1ccc(C(C)C)c(C(=O)NCCc2c[nH]c3ccc(OCc4ccccc4)cc23)c1 | 25.9 µM | 69.4 µM | 61.4 µM | 70.2 µM | < 10% | 41.9 µM |  | 241% |  | < 10%
16 | Cc1ccc(C(C)C)c(NC(=O)Oc2ccc(C(C)(C)C)cc2)c1 | 1.3 µM | 0.7 µM | 0.85 µM | 0.78 µM | < 10% | 1.9 µM | 1.4 µM | 132% |  | 62.5%
17 | Cc1ccc(C(C)C)c(OC(=O)c2ccc(-c3ccccc3)cc2)c1 | 3.3 µM | 21.2 µM | 18.6 µM | 5.5 µM | < 10% | 6.5 µM | 7.7 µM | 204% |  | 33.8%
18 | Cc1ccc(C(C)C)c(NC(=O)Cc2ccc(-c3ccccc3)cc2)c1 | 6.5 µM | 31.2 µM | 78.3 µM | 3.9 µM | < 10% | 29.7 µM | 6.3 µM | 212% |  | 39.3%
19 | Cc1ccc(C(C)C)c(NC(=O)Oc2ccc(C(F)(F)F)cc2)c1 | 41 µM | 23.1 µM | 73.7 µM | 4.1 µM | < 10% | 50.3 µM |  | 178% |  | < 10%
20 | Cc1ccc(C(C)C)c(NC(=O)Nc2ccc(-c3ccccc3)cc2)c1 | 32.2 µM | 37.4 µM | 25.4 µM | 27.9 µM | < 10% | 12.8 µM | 5.9 µM | 224% |  | 16.9%
21 | Cc1ccc(C(C)C)c(C(=O)Oc2ccc(-c3ccccc3)cc2)c1 | 7.4 µM | > 100 µM | > 100 µM | 12.7 µM | < 10% | 2.9 µM | 14.5 µM | 195% |  | 64.3%
22 | COc1ccc(NC(=O)Oc2cc(C)ccc2C(C)C)cc1 | 7.4 µM | 2.5 µM | 5.2 µM | 4.5 µM | 30.3% | 64.3 µM |  | 264% | 5.1 µM | < 10%
